From ChEMBL document CHEMBL1156309, “Design and optimization of a substituted amino propanamide series of renin inhibitors for the treatment of hypertension” (Bioorg Med Chem Lett, 2010)

What was measured:
Renin [1] = target: T1, Renin (Homo sapiens, UniProt P00797); experiment: Inhibition of human recombinant renin in PBS buffer at pH 7.4
T1 sequence (P00797 whole entry): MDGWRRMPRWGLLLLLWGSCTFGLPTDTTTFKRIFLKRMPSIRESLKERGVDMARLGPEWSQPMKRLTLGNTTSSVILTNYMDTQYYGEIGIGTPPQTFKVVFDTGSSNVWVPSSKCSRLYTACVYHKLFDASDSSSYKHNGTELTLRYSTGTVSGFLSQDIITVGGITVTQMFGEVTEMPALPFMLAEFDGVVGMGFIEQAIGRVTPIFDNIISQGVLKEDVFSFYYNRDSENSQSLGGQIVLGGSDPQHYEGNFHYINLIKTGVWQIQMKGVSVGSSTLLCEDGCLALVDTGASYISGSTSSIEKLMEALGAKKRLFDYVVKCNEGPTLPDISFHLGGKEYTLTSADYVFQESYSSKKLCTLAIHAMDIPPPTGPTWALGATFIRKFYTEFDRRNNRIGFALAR
Method in brief: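 Recombinant human renin (3 pg/µL) in PBS with 1 mM EDTA, 0.1% BSA, pH 7.4, with human tetradecapeptide (1-14) substrate and hydroxyquinoline sulfate. Compounds diluted in DMSO; incubation 3 h at 37 °C. Angl accumulation measured; percent inhibition at each concentration, IC50 from curve fit. Average of at least two replicates.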

Renin [2] = target: T1, Renin; experiment: Inhibition of human recombinant renin in human citreated-plasma
Method in brief: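 Pooled human citrate plasma supplemented with recombinant human renin (150 pg/mL final). Compounds in DMSO at various concentrations added to plasma mixed with trapping anti-Angl antibody (final antiserum dilution 1:50,000) in Tris/EDTA, pH 7.2; incubation 2 h at 37 °C. Angl accumulation read by immunoassay; IC50 from curve fit. Average of at least two replicates.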

Rattus norvegicus = experiment: Antihypertensive activity in telemetered double-transgenic rat assessed as decrease in blood pressure at 3 mg/kg, po after 2 days; type: functional
Method in brief: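 Telemetered double-transgenic rats (n = 8) dosed orally at 3 mpk. Blood pressure monitored by telemetry; maximum fall in mm Hg and duration of action recorded.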

[3] = Clearance in Beagle dog at 3 mg/kg, po and 1 mg/kg, iv; type: ADME, organism-based, Canis lupus familiaris; conditions: in vivo
[4] = Clearance in Sprague-Dawley rat at 30 mg/kg, po and 5 mg/kg, iv; type: ADME, organism-based; conditions: in vivo
Canis familiaris = experiment: Antihypertensive activity in Beagle assessed as prolongation of CV intervals at 12 uM, iv after 2 days; type: functional, Canis lupus familiaris
Method in brief: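 Beagle dogs given compound intravenously up to 12 µM plasma exposure. QTc, PR and QRS intervals monitored for prolongation.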

[5] = Volume of distribution at steady state in Sprague-Dawley rat at 30 mg/kg, po and 5 mg/kg, iv; type: ADME, organism-based; conditions: in vivo, read-out: Vdss
[6] = Half life in Beagle dog at 3 mg/kg, po and 1 mg/kg, iv; type: ADME, organism-based, Canis lupus familiaris; conditions: in vivo
[7] = Oral bioavailability in Beagle dog at 3 mg/kg; type: ADME, organism-based, Canis lupus familiaris; conditions: in vivo
[8] = Volume of distribution at steady state in Beagle dog at 3 mg/kg, po and 1 mg/kg, iv; type: ADME, organism-based, Canis lupus familiaris; conditions: in vivo, read-out: Vdss
[9] = Half life in Sprague-Dawley rat at 30 mg/kg, po and 5 mg/kg, iv; type: ADME, organism-based; conditions: in vivo
[10] = Oral bioavailability in Sprague-Dawley rat at 30 mg/kg; type: ADME, organism-based; conditions: in vivo
[11] = AUC in Beagle dog at 3 mg/kg, po; type: ADME, organism-based, Canis lupus familiaris; parameters: dose 3 mg/kg, route oral; conditions: plasma
Cytochrome P450 3A4 = Cytochrome P450 3A4 (Homo sapiens, UniProt P08684); experiment: Inhibition of CYP3A4 after 30 mins; type: ADME
Cytochrome P450 3A4, sequence (P08684 whole entry): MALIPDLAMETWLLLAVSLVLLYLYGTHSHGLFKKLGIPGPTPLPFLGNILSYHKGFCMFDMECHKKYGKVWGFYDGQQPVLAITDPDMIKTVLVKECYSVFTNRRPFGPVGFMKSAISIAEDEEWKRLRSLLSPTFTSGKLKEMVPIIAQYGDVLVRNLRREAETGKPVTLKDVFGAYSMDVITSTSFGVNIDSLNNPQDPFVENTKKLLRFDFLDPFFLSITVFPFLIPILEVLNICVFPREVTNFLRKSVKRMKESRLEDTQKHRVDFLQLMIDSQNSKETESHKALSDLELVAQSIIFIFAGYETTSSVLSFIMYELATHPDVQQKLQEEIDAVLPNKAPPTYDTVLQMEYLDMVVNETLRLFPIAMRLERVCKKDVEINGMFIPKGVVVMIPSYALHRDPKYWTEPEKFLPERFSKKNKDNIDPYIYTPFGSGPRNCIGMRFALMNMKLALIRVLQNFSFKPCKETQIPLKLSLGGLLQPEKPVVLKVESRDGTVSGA

[12] = AUC in Sprague-Dawley rat at 30 mg/kg, po; type: ADME, organism-based; parameters: dose 30 mg/kg, route oral; conditions: plasma

NCCC(CC(=O)N(Cc1cccc(Cl)c1Cl)C1CC1)c1ccc(CCCOc2c(F)ccc(F)c2Cl)cc1 (stereo unspecified)
IC50 (Renin [1]): 650 nM

COCCCc1cc(Cl)c(Cl)c(CN(C(=O)C(CN)Cc2ccc(CCCOc3c(Cl)cc(C)cc3Cl)cc2)C2CC2)c1 (stereo unspecified)
IC50 (Renin [1]): 0.26 nM
IC50 (Renin [2]): 31 nM

COCCCc1cc(CN(C(=O)C(CN)Cc2ccc(CCCOc3c(Cl)cc(C)cc3Cl)cc2)C2CC2)c(Cl)cn1 (stereo unspecified)
IC50 (Renin [1]): 0.19 nM
IC50 (Renin [2]): 2.2 nM

COCCCc1ccc(Cl)c(CN(C(=O)[C@H](CN)Cc2ccc(CCCOc3c(Cl)cc(C)cc3Cl)cc2)C2CC2)c1
Activity (Rattus norvegicus): 27 mmHg
clearance [3]: 16 mL/min/kg
clearance [4]: 35 mL/min/kg
Activity (Canis familiaris): <5%
IC50 (Renin [1]): 0.09 nM
IC50 (Renin [2]): 2.4 nM
Vd [5]: 12 L/kg
half-life [6]: 17 h
bioavailability [7]: 32%
Vd [8]: 8.4 L/kg
half-life [9]: 6 h
bioavailability [10]: 41%
AUC [11]: 1.3 µM·h
IC50 (Cytochrome P450 3A4): 130 nM
AUC [12]: 8.3 µM·h

COCCCc1cc(CN(C(=O)C(CN)Cc2ccc(CCCOc3c(Cl)cc(C)cc3Cl)cc2)C2CC2)c(Cl)c[n+]1[O-] (stereo unspecified)
IC50 (Renin [1]): 0.3 nM
IC50 (Renin [2]): 1.8 nM

COCCCc1ccc(Cl)c(CN(C(=O)C(CN)Cc2ccc(CCCOc3c(Cl)cc(C)cc3Cl)cc2)C2CC2)c1 (racemic)
IC50 (Renin [1]): 0.26 nM
IC50 (Renin [2]): 5.8 nM

Cc1cc(Cl)c(OCCCc2ccc(CC(CN)C(=O)N(Cc3cc(CCCO)ccc3Cl)C3CC3)cc2)c(Cl)c1 (stereo unspecified)
IC50 (Renin [1]): 0.09 nM
IC50 (Renin [2]): 6.4 nM

CC(CN)(Cc1ccc(CCCOc2c(F)ccc(F)c2Cl)cc1)C(=O)N(Cc1cccc(Cl)c1Cl)C1CC1 (stereo unspecified)
IC50 (Renin [1]): 210 nM

CC(=O)N(C)Cc1ccc(Cl)c(CN(C(=O)C(CN)Cc2ccc(CCCOc3c(Cl)cc(C)cc3Cl)cc2)C2CC2)c1 (stereo unspecified)
IC50 (Renin [1]): 2.9 nM
IC50 (Renin [2]): 250 nM

COCCc1ccc(Cl)c(CN(C(=O)C(CN)Cc2ccc(CCCOc3c(Cl)cc(C)cc3Cl)cc2)C2CC2)c1 (stereo unspecified)
IC50 (Renin [1]): 0.19 nM

COCCCc1cc(CN(C(=O)[C@@H](CN)Cc2ccc(CCCOc3c(Cl)cc(C)cc3Cl)cc2)C2CC2)cc(OCCOC)c1
Activity (Rattus norvegicus): 35 mmHg
clearance [3]: 35 mL/min/kg
clearance [4]: 13 mL/min/kg
Vd [5]: 3.6 L/kg
half-life [6]: 7.5 h
bioavailability [7]: 36%
Vd [8]: 15 L/kg
half-life [9]: 4 h
bioavailability [10]: 48%
AUC [11]: 0.7 µM·h
IC50 (Cytochrome P450 3A4): 1300 nM
AUC [12]: 27.5 µM·h

Cc1cc(Cl)c(OCCCc2ccc(C[C@@H](CN)C(=O)N(Cc3cc(CCCC#N)ccc3Cl)C3CC3)cc2)c(Cl)c1
IC50 (Renin [1]): 0.11 nM
IC50 (Renin [2]): 4.6 nM

COCCOc1ccc(Cl)c(CN(C(=O)C(CN)Cc2ccc(CCCOc3c(Cl)cc(C)cc3Cl)cc2)C2CC2)c1 (stereo unspecified)
IC50 (Renin [1]): 0.21 nM

NCC(Cc1ccc(CCCOc2c(F)ccc(F)c2Cl)cc1)C(=O)N(Cc1cccc(Cl)c1Cl)C1CC1 (racemic)
IC50 (Renin [1]): 0.79 nM
IC50 (Renin [2]): 21 nM

O=C(C(CNCc1ccccc1)Cc1ccc(CCCOc2c(F)ccc(F)c2Cl)cc1)N(Cc1cccc(Cl)c1Cl)C1CC1 (stereo unspecified)
IC50 (Renin [1]): 260 nM

Cc1cc(Cl)c(OCCCc2ccc(CC(CN)C(=O)N(Cc3cccc(Cl)c3Cl)C3CC3)cc2)c(Cl)c1 (stereo unspecified)
IC50 (Renin [1]): 0.4 nM
IC50 (Renin [2]): 29 nM

Cc1cc(Cl)c(OCCCc2ccc(CC(CN)C(=O)N(Cc3cc(CCCN(C)C)ccc3Cl)C3CC3)cc2)c(Cl)c1 (stereo unspecified)
IC50 (Renin [1]): 1.5 nM
IC50 (Renin [2]): 103 nM

Cc1cc(Cl)c(OCCCc2ccc(CC(CN)C(=O)N(Cc3cc(CCC#N)ccc3Cl)C3CC3)cc2)c(Cl)c1 (stereo unspecified)
IC50 (Renin [1]): 0.27 nM
IC50 (Renin [2]): 10 nM

CNCC(Cc1ccc(CCCOc2c(F)ccc(F)c2Cl)cc1)C(=O)N(Cc1cccc(Cl)c1Cl)C1CC1 (stereo unspecified)
IC50 (Renin [1]): 1.9 nM
IC50 (Renin [2]): 350 nM
